Bioassay records from PubChem.
Only some compounds are listed: those with a hit (about 2.1% of all), similar ones and a draw of the others.
eIF4H inh: inhibitors of RNA binding by human eIF4H; Q15056; eIF4H fluorescence polarization binding assay; inhibition, % at 35 µM; 290,000 tested, 0.94% active; AID 2012;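 also: calls also rest on retests at 20 µM and on dose response follow-up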
EBNA-1 inh: blocks EBNA-1 binding to DNA. EBNA-1 DNA binding, fluorescence polarization. inhibition, % at 14.8 µM. 300,000 tested, 0.34% active. AID 1950; in the data active = inhibition above about 28%
ZTA counter: counter-screen for EBNA-1 inhibitors: inhibitors of Epstein-Barr virus ZTA; P03206; ZTA-DNA binding, fluorescence polarization; inhibition, % at 11 µM; 320,000 tested, 0.15% active; AID 2234; in the data active = inhibition above about 33%
HCV NS3 hel inh: blocks Hepatitis C virus NS3 helicase unwinding; NS3 helicase DNA unwinding, Cy5 molecular beacon fluorescence; inhibition, % at 10.9 µM; 290,000 tested, 0.56% active;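 active = inhibition above the mean of all tested compounds plus 3 SD, set per campaign, cut at about 35% in these data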;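 also: 0% = DMSO wells and 100% = thioflavine S control wells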
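System: NS3 helicase fragment of HCV / Schedule: 1 h at 25 °C / Control set: DMSO alone as 0% and 110 µM thioflavine S as 100% / Reagent: Cy5/quencher beacon DNA duplex and ATP to start / Technique: Cy5 fluorescence / Replication: singlicate / Evaluation: % inhibition of end-to-start signal ratio versus controls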
PABP1 MLLE inh: blocks PAM2 peptide binding to the PABP1 MLLE domain; P11940; GST-MLLE / FITC-PAM2 fluorescence polarization; inhibition, % at 20 µM; 360,000 tested, 0.36% active; AID 588489; in the data active = inhibition above about 35%, passing the limit was not always enough;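 also: plate controls were DMSO wells with GST-MLLE for no effect and wells lacking GST-MLLE protein for full effect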
Target sequence (P11940 whole entry, looked up, the tested form may be a part): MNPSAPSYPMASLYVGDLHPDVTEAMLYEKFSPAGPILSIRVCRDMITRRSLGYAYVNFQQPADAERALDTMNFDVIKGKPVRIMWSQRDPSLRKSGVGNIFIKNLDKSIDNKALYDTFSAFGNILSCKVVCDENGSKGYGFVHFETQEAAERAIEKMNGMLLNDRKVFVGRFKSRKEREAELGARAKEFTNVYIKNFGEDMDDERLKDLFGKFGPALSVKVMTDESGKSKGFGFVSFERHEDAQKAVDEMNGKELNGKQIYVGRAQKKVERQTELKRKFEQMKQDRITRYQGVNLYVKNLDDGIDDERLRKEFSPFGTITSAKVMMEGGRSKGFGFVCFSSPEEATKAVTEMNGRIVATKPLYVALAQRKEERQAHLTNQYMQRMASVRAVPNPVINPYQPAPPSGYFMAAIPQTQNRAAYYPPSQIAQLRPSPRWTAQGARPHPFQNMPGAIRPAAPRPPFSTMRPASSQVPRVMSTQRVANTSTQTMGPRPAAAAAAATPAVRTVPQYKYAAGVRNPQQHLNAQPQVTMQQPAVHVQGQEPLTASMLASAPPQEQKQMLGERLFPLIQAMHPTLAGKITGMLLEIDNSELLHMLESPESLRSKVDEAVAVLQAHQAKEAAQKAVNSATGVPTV
PABP FP inh: blocks human PABP binding to poly(A) RNA | P11940 | fluorescence polarization | inhibition, % at 35 µM | 290,000 tested, 1% active | AID 2014;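 also: calls also rest on retests at 20 µM and on dose response follow-up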
NS3 hel confirm: confirmation of Hepatitis C virus NS3 helicase inhibitors; shares compounds with HCV NS3 hel inh; AID 1943; NS3 helicase DNA unwinding, Cy5 molecular beacon fluorescence; 1,600 tested, 31% active; inhibition, % at 10.9 µM;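 active = inhibition above the mean of all tested compounds plus 3 SD, cutoff set per campaign, cut at about 36% in these data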
FID counter trip: intercalator displacement, NS3 helicase counter-screen; inhibition, % at 7.9 µM; DNA fluorescent intercalator displacement, fluorescence; shares compounds with HCV NS3 hel inh; 1,600 tested, 4% active; in the data active = inhibition above about 37%;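 also: 0% = vehicle and 100% = reference compound; higher means more displacement of ethidium bromide from the DNA hairpin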
The depositor's hits bear a star; ? = inconclusive; . = no result shown; + = active, no number. Unless noted, no rule for the calls is given here.

SMILES	eIF4H inh	EBNA-1 inh	ZTA counter	HCV NS3 hel inh	PABP1 MLLE inh	PABP FP inh	NS3 hel confirm	FID counter trip
Cc1ccc(N2NC(=O)/C(=C/c3ccc(-c4ccc(Cl)c(C(=O)O)c4)o3)C2=O)cc1C	1.1	-5.9	0.5	20.1	-10.8	13.4	.	.
CCOc1ccc(C(=O)NCc2ccco2)cc1Cl	10.3	6.4	-12.8	2.7	1.6	-1.3	.	.
CCOC(=O)c1c(NC(=O)C2C3C=CC(C3)C2C(=O)O)sc2c1CCC(CC)C2 (configuration not stated)	3.3	-1.4	14.3	39.4*	1.4	-0.2	83.6*	-35.0
Cc1ccc(S(=O)(=O)/N=C(\N)Nc2nc(C)c3cc(C)ccc3n2)cc1	-1.4	11.4	11.0	-12.4	-9.8	-3.2	.	.
COC(=O)c1ccc(CC(=O)c2ccc(O)cc2O)o1	6.0	-4.5	0.1	12.5	-20.8	8.5	.	.
COc1ccc2nc3ccccc3nc2c1N	39.3	-0.9	-7.3	50.0*	-0.6	32.5	-8.6	7.0
COc1ccc(S(=O)(=O)N2CCC3CC2c2cc(N4CCOCC4)ccc23)cc1 (configuration not stated)	.	.	.	.	12.9	.	.	.
Nc1nc(-c2ccc(Cl)cc2)nn1C(=O)c1cccnc1	-4.3	-17.6	7.7	2.2	-11.2	2.5	.	.
CCCOc1ccc(/C=c2\sc3nc(-c4ccco4)nn3c2=O)cc1OCC	51.7	-6.5	-1.1	42.3*	23.9	4.0	-12.4	-2.1
CCCn1c(C(C)Nc2nc(-c3ccc(Cl)c([N+](=O)[O-])c3)cs2)nc2cc(Cl)c(N3CCCCC3)cc21 (configuration not stated)	-4.3	1.0	0.3	91.6*	-109.3	2.8	-14.7	5.6
CC(C)(C)c1ccc(C(=O)NC(=S)NCc2ccco2)cc1	3.3	9.1	4.5	15.3	16.3	13.6	.	.
O=C1/C(=C\c2ccco2)SC(=S)N1C1CCCCC1	56.7*	2.5	-10.3	38.9*	.	5.5	50.8*	18.3
O=C(NC1CCSc2ccccc21)c1ccccc1Cl (configuration not stated)	-1.0	1.1	-3.9	12.1	3.5	7.2	.	.
Cc1c(Cl)cccc1NC(=O)CSc1nnnn1C	.	.	.	.	-11.5	.	.	.
COc1ccc(-c2c(C#N)c(SCC(=O)c3cc4ccccc4oc3=O)nc(C)c2C(=O)Nc2ccccc2)cc1	-6.6	13.1	5.1	52.4*	-41.2	5.1	11.3	-4.8
O=C(O)CCCCCCCCCCCc1ccccc1	6.1	-3.2	6.9	38.1*	3.2	8.1	70.2*	-37.1
CCCNC(=O)N1CCN(c2nc(C(C)C)c3c(c2C#N)CC(C)(C)OC3)CC1	3.7	15.4	-3.8	1.9	-8.5	4.9	.	.
CC1=NN(c2ccccc2)C(=O)/C1=C/c1ccc(-c2ccc(C)c(C(=O)O)c2)o1	.	11.5	-9.1	.	.	.	.	.
CC(=O)c1cccc(N(CC(=O)NC2CCCCC2)C(=O)c2csnn2)c1	-18.5	-0.4	-0.5	1.4	24.9	-5.0	.	.
O=C(NC(Cc1ccccc1)C(=O)O)/C(=C/c1ccc(Br)cc1)NC(=O)c1ccc(Br)o1 (configuration not stated)	0.5	4.7	-0.6	41.2*	3.1	-1.5	38.0*	-19.1
CCNC(=O)C1(C)CCCN(C(=O)c2ccccc2Br)C1 (configuration not stated)	.	.	.	.	-1.9	.	.	.
Cc1cc(C(F)(F)F)c(C#N)c(SCC(=O)Nc2nc3ccccc3s2)n1	-4.9	-12.9	5.8	-1.1	-36.4	-6.0	.	.
Cc1ccc(C(=O)C2=C(O)C(=O)N(Cc3cccnc3)C2c2ccc(Br)cc2)o1 (configuration not stated)	-1.5	1.7	-5.2	40.5*	5.8	16.1	-20.1	-42.7
CC(C)(C)c1ccc(C2C(C(=O)c3ccco3)=C(O)C(=O)N2CC2CCCO2)cc1 (configuration not stated)	-3.9	-3.5	8.3	37.5*	-3.0	11.9	9.5	-12.9
Cc1ccc(S(=O)(=O)NC(=O)Nc2ccc(N(C)C)cc2)cc1	-0.2	+	+	50.9*	-3.7	6.7	70.1*	22.6
